Reference: article PMC3567257 (Biochemistry, 2012)
Substitutions are numbered along the chain they refer to. Structures can show the parent of a compound that is named as a salt. Where two headings read alike, the source gives them in different places. One block for each molecule: values may come before it.

What was measured:
GST-JARID1A PHD3 = target: T1, GST-JARID1A PHD3 (Homo sapiens, UniProt P29375); test: Fluorescence polarization binding assay; settings: for loss of polarization (loss of peptide binding): up to 200 μM
T1 sequence (P29375 1601-1660): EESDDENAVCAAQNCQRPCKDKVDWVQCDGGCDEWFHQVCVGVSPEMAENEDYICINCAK

JMJD2A DTD [1] = target: T2, JMJD2A DTD (Homo sapiens, UniProt O75164); test: HaloTag assay counterscreen; type: binding; settings: 0, 50, 100, 200 μM
T2 sequence (O75164 895-1011): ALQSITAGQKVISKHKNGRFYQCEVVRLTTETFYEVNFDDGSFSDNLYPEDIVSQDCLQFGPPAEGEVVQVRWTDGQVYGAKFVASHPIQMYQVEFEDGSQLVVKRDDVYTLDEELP

RAG2 PHD [2] = target: T3, RAG2 PHD (Mus musculus, UniProt P21784); test: HaloTag assay counterscreen; type: binding; settings: 0, 50, 100, 200 μM
T3 sequence (P21784 414-487): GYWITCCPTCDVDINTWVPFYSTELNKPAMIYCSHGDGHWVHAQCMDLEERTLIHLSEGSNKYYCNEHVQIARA

BHC80 PHD [3] = target: T4, BHC80 PHD (Homo sapiens, UniProt Q96BD5); test: HaloTag assay counterscreen; type: binding; settings: 0, 50, 100, 200 μM
JARID1A PHD3 [4] = target: T5, JARID1A PHD3 (Homo sapiens, UniProt P29375); test: HaloTag assay for histone peptide binding; settings: for effect on JARID1A PHD3 binding to H3K4me3 peptide in HaloTag assay: compound 0–200 μM
T5 sequence (P29375 1601-1660): T1 sequence (P29375 1601-1660)
Method in brief: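 (HQ)5-HaloTag-JARID1A PHD3 (40 μM as added) is captured on HaloTag-ligand plates for 2 h with shaking, then washed with HBST. […] Detection uses streptavidin-HRP (1:2,000, 20 min), six washes and chemiluminescence. Diluent is StabilCoat with 0.5 mM TCEP, at ambient temperature. IC50 is fitted from relative binding versus log[inhibitor].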

AIRE PHD1 [5] = target: T6, AIRE PHD1 (Homo sapiens, UniProt O43918); test: HaloTag assay counterscreen; type: binding; settings: 0, 50, 100, 200 μM
T6 sequence (O43918 293-354): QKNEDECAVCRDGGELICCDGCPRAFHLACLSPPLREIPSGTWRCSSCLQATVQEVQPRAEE

JARID1A PHD3 [6] = target: T5, JARID1A PHD3; test: Zinc ejection study; type: biochemical; settings: for zinc release from JARID1A PHD3 (PAR assay): increasing concentrations
Method in brief: (§1)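 His6-JARID1A PHD3 or (HQ)5-HaloTag reader-domain fusion at 5 μM was treated with increasing test compound concentrations in 10 mM PAR, 30 mM HEPES, 150 mM NaCl, pH 7.4, 5% v/v DMSO. Triplicates were shaken 10 min. A boiled DMSO-only sample served as the destabilization-induced zinc release reference. Zinc release was read as absorbance at 500 nm, with DMSO-only values subtracted.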

[7] = target: T7, wild-type (WT) JARID1A PHD3 (Homo sapiens, UniProt P29375); test: Dose ratio; type: binding; settings: di-N-desethylamiodarone 0, 20, 40, 80 μM; tegaserod maleate 0, 80, 160, 320 μM
T7 sequence (P29375 1601-1660): T1 sequence (P29375 1601-1660)

[8] = tested on: JARID1A PHD3 D1624 mutants; test: Dose ratio; type: binding; settings: di-N-desethylamiodarone 0, 20, 40, 80 μM; tegaserod maleate 0, 80, 160, 320 μM
Method in brief: (§2)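 Fluorescence polarization Schild analysis. Increasing GST-JARID1A PHD3 (wild type or mutant) is titrated against a fixed inhibitor concentration plus 3 nM H3(1–14)K4me3K14fluo probe. The EC50 is determined at each inhibitor level. The dose ratio is the fold change in EC50 with inhibitor relative to EC50 without inhibitor.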

[9] = tested on: JARID1A PHD3 D1629 mutants; test: Dose ratio; type: binding; settings: di-N-desethylamiodarone 0, 20, 40, 80 μM; tegaserod maleate 0, 80, 160, 320 μM
Method in brief: as §2

[10] = target: T8, JMJD2A double tudor domain (Homo sapiens, UniProt O75164); test: Zinc ejection study; type: biochemical
T8 sequence (O75164 895-1011): T2 sequence (O75164 895-1011)
Method in brief: as §1

AIRE PHD1 [11] = target: T6, AIRE PHD1; test: Zinc ejection study; type: biochemical; settings: compared with JARID1A PHD3
Method in brief: as §1

BHC80 PHD [12] = target: T4, BHC80 PHD; test: Zinc ejection study; type: biochemical; settings: compared with JARID1A PHD3
Method in brief: as §1

JARID1A PHD3 [13] = target: T5, JARID1A PHD3; test: Affinity pull down with TMR-labeled HaloTag-JARID1A PHD3; type: binding; settings: for inhibition of JARID1A PHD3 in affinity pull down: compound 0–500 μM
Method in brief: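 Streptavidin-agarose beads are loaded with biotinylated histone peptide (about 300 pmol per 6.6 μL bed volume) in 1% BSA-HBST for 30 min. HaloTag-JARID1A PHD3 is prelabeled with TMR ligand (10 μM each, 15 min, dark) and used at 100 nM final with beads. Compound is 0–500 μM at 5% DMSO, 45 min ambient, dark. After three HBST washes, beads are boiled in SDS buffer, run on 12% SDS-PAGE and scanned for TAMRA fluorescence.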

JMJD2A DTD [14] = target: T2, JMJD2A DTD; test: Fluorescence polarization counterscreen; type: binding
Method in brief: (§3)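 Test compound titrated into GST-reader fusion at its 90% fraction-bound concentration plus 3 nM fluorescein-labeled H3(1–14) probe. Protein: AIRE PHD1 4 μM and BHC80 PHD 60 μM (K4-unmodified probe); JMJD2A DTD 4 μM and RAG2 PHD 25 μM (K4me3 probe). Buffer was 30 mM HEPES, 150 mM NaCl, pH 7.4, 0.01% Triton X-100. Triplicates read by polarization. IC50 fitted from fraction bound versus log[inhibitor].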

BHC80 PHD [15] = target: T4, BHC80 PHD; test: Fluorescence polarization counterscreen; type: binding; settings: H3K4-unmodified probe; NM: Not measurable within solubility limit of compound
Method in brief: as §3

RAG2 PHD [16] = target: T3, RAG2 PHD; test: Fluorescence polarization counterscreen; type: binding; settings: NM: Not measurable within solubility limit of compound
Method in brief: as §3

AIRE PHD1 [17] = target: T6, AIRE PHD1; test: Fluorescence polarization counterscreen; type: binding; settings: H3K4-unmodified probe; NM: Not measurable within solubility limit of compound
Method in brief: as §3

JARID1A PHD3 D1629A = target: T9, JARID1A PHD3 D1629A (Homo sapiens, UniProt P29375, D1629A); type: binding; settings: D1629 mutation, independent of substitution
T9 sequence (P29375 1601-1660 D1629A): T1 sequence (P29375 1601-1660) with D29A

JARID1A PHD3 D1629N = target: T10, JARID1A PHD3 D1629N (Homo sapiens, UniProt P29375, D1629N); type: binding; settings: D1629 mutation, independent of substitution
T10 sequence (P29375 1601-1660 D1629N): T1 sequence (P29375 1601-1660) with D29N

T4 sequence (Q96BD5 486-543): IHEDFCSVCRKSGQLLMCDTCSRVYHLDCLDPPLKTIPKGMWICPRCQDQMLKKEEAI

loss of peptide binding, JMJD2A DTD, HaloTag assay (JMJD2A DTD [1]): significantly affected
loss of peptide binding, RAG2 PHD, HaloTag assay (RAG2 PHD [2]): significantly affected
loss of peptide binding, BHC80 PHD, HaloTag assay (BHC80 PHD [3]): but not AIRE PHD1 or BHC80 PHD
effect on JARID1A PHD3 binding to H3K4me3 peptide in HaloTag assay (JARID1A PHD3 [4]): significantly reduced signal
loss of peptide binding, AIRE PHD1, HaloTag assay (AIRE PHD1 [5]): but not AIRE PHD1 or BHC80 PHD
zinc release from JARID1A PHD3 (PAR assay) (JARID1A PHD3 [6]): not causing zinc release
Molecule: CCCCc1oc2ccccc2c1C(=O)c1cc(I)c(OCCN(CC)CC)c(I)c1 [Amiodarone, amiodarone HCl]
loss of polarization (loss of peptide binding) (GST-JARID1A PHD3): did not cause a significant loss in polarization

Molecule: CCCCc1oc2ccccc2c1C(=O)c1cc(I)c(OCCNCC)c(I)c1 [Desethylamiodarone, desethylamiodarone]
inhibition of JARID1A PHD3 in fluorescence polarization assay (GST-JARID1A PHD3; within the concentration range tested): Neither dimethyl-AMI analog nor desethyl-AMI significantly inhibited

Molecule: CCCCc1oc2ccccc2c1C(=O)c1cc(I)c(OCCN)c(I)c1 [Di-N-desethylamiodarone, di-N-desethylamiodarone]
shift of EC50 / dose ratio with increasing fixed inhibitor [7]: increase in EC50 values
shift of EC50 / dose ratio with increasing fixed inhibitor [8]: dose ratios were less pronounced than for WT JARID1A PHD3
shift of EC50 / dose ratio with increasing fixed inhibitor [9]: dose ratios that remained near one

EC50 (JARID1A PHD3 [6]; read-out: concentration for half-maximal zinc loss (PAR assay), 5 μM His6-JARID1A PHD3): 33 µM
Molecule: CSS(C)(=O)=O [MMTS, methyl methanethiosulfonate]

Molecule: CCc1oc2ccccc2c1C(=O)c1cc(Br)c(O)c(Br)c1 [benzbromarone]
effect on JARID1A PHD3 binding to H3K4me3 peptide in HaloTag assay (JARID1A PHD3 [4]): but not benzbromarone, inhibited JARID1A PHD3

zinc release from JMJD2A double tudor domain [10]: No zinc release was observed
susceptibility to zinc ejection, AIRE PHD1 (AIRE PHD1 [11]): similarly susceptible
effect on JARID1A PHD3 binding to H3K4me3 peptide in HaloTag assay (JARID1A PHD3 [4]): significantly reduced signal
EC50 (JARID1A PHD3 [6]): 10 µM
susceptibility to zinc ejection, BHC80 PHD (BHC80 PHD [12]): similarly susceptible
inhibition of JARID1A PHD3 in affinity pull down (JARID1A PHD3 [13]): inhibited JARID1A PHD3
Molecule: CCN(CC)C(=S)SSC(=S)N(CC)CC [disulfiram, tetraethylthiuram disulfide]
loss of polarization (loss of peptide binding) (GST-JARID1A PHD3): did not cause a significant loss in polarization
loss of peptide binding, RAG2 PHD, HaloTag assay (RAG2 PHD [2]): Significant (by p-value) loss of peptide binding
loss of peptide binding, BHC80 PHD, HaloTag assay (BHC80 PHD [3]): Significant (by p-value) loss of peptide binding
loss of peptide binding, AIRE PHD1, HaloTag assay (AIRE PHD1 [5]): Significant (by p-value) loss of peptide binding

effect on JARID1A PHD3 binding to H3K4me3 peptide in HaloTag assay (JARID1A PHD3 [4]): inhibited JARID1A PHD3
Molecule: CCCCc1oc2ccc(NS(C)(=O)=O)cc2c1C(=O)c1ccc(OCCCN(CCCC)CCCC)cc1 [dronedarone]

Molecule: O=C(O)/C=C\C(=O)O [maleate]
effect on JARID1A PHD3 binding to H3K4me3 peptide in HaloTag assay (JARID1A PHD3 [4]): not maleate

Molecule: c1ccc2c(c1)Nc1ccccc1S2 [phenothiazine]
loss of polarization (loss of peptide binding) (GST-JARID1A PHD3): did not cause a significant loss in polarization
effect on JARID1A PHD3 binding to H3K4me3 peptide in HaloTag assay (JARID1A PHD3 [4]): significantly reduced signal

shift of EC50 / dose ratio with increasing fixed inhibitor [7]: increase in EC50 values
IC50 (GST-JARID1A PHD3): 74 ± 16 µM
loss of peptide binding, JMJD2A DTD, HaloTag assay (JMJD2A DTD [1]): Modest reductions in binding
IC50 (JMJD2A DTD [14]): 95 ± 9.8 µM
loss of peptide binding, RAG2 PHD, HaloTag assay (RAG2 PHD [2]): Modest reductions in binding
IC50 towards BHC80 PHD, fluorescence polarization assay (BHC80 PHD [15]): exceeded the solubility limits
shift of EC50 / dose ratio with increasing fixed inhibitor [9]: dose ratios that remained near one
loss of peptide binding, BHC80 PHD, HaloTag assay (BHC80 PHD [3]): Modest reductions in binding
effect on JARID1A PHD3 binding to H3K4me3 peptide in HaloTag assay (JARID1A PHD3 [4]): significantly reduced signal
IC50 towards RAG2 PHD, fluorescence polarization assay (RAG2 PHD [16]): exceeded the solubility limits
loss of peptide binding, AIRE PHD1, HaloTag assay (AIRE PHD1 [5]): Modest reductions in binding
IC50 towards AIRE PHD1, fluorescence polarization assay (AIRE PHD1 [17]): exceeded the solubility limits
zinc release from JARID1A PHD3 (PAR assay) (JARID1A PHD3 [6]): not causing zinc release
inhibition of JARID1A PHD3 in affinity pull down (JARID1A PHD3 [13]): inhibited JARID1A PHD3
Molecule: [H]/N=C(/NCCCCC)N/N=C/c1c[nH]c2ccc(OC)cc12 [tegaserod, Tegaserod maleate]
shift of EC50 / dose ratio with increasing fixed inhibitor [8]: dose ratios were less pronounced than for WT JARID1A PHD3

defect in affinity relative to wild-type (JARID1A PHD3 D1629A): greater than 10 fold
defect in affinity relative to wild-type (JARID1A PHD3 D1629N): greater than 10 fold
IC50 (JARID1A PHD3 [13]; read-out: experimental IC50, peptide competition in affinity pull down): 13.6 ± 4.5 µM
Molecule: H3K4me3 peptide: histone H3 peptide trimethylated at lysine 4; unlabeled competitor or fluorescein-labeled H3(1–14) probe

inhibition of JARID1A PHD3 by peptide competition in HaloTag assay (JARID1A PHD3 [4]; 25 μM peptide): did not significantly inhibit
Molecule: unmethylated H3 peptide: histone H3 peptide unmodified at lysine 4 (ARTKQTARKSTEW; E(PEG-biotin) at position 12)
